Laboratory results from ChEMBL document CHEMBL1138494, “Human glucagon receptor antagonists with thiazole cores. A novel series with superior pharmacokinetic properties” (J Med Chem, 2009).
Activity calls are given as the source filed them. The calls are words filed in the database; no cut-off is given here.

Columns and labels:
[1] = target: T1, Gastric inhibitory polypeptide receptor (Homo sapiens, UniProt P48546); experiment: Displacement of [125I]porcine GIP from human recombinant GIPR receptor expressed in BHK cells by scintillation proximity assay; assay type: cell-based
T1 sequence (P48546 whole entry): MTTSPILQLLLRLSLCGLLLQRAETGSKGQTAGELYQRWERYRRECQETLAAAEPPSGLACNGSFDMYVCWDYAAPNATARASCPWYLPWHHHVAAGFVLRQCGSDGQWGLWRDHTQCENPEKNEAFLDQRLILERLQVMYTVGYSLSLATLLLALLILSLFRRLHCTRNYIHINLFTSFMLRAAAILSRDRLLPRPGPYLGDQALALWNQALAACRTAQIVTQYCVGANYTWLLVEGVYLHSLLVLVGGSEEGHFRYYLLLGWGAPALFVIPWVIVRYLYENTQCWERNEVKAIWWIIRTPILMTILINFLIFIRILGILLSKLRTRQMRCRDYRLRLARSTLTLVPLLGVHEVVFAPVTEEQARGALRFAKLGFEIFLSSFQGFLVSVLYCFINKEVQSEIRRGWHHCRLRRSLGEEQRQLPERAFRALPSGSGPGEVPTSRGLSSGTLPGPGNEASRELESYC

Glucagon receptor [2] = target: T2, Glucagon receptor (Homo sapiens, UniProt P47871); experiment: Displacement of [125I]porcine glucagon from human recombinant glucagon receptor expressed in BHK cells by scintillation proximity assay; assay type: cell-based
T2 sequence (P47871 whole entry): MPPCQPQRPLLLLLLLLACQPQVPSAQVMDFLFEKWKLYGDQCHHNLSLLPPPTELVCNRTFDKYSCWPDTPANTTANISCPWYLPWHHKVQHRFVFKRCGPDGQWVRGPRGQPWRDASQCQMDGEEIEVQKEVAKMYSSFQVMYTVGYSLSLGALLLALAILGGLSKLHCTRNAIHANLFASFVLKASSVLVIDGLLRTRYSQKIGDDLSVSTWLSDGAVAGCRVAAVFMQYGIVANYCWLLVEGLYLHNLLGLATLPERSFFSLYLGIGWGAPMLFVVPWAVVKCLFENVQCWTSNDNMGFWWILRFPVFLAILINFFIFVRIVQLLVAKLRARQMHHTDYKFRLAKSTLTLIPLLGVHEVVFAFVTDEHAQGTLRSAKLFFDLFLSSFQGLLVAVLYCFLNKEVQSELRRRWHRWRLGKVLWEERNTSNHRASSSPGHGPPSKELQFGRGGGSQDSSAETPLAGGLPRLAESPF

[3] = Half life in fasted Sprague-Dawley rat plasma at 1.9 mg/kg, iv by HTLC-MS/MS analysis; assay type: ADME, organism-based; parameters: dose 1.9 mg/kg, route intravenous
Method in brief: (§1)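 Rats were dosed intravenously and perorally in separate arms, and plasma concentration-time profiles were obtained. Half-life was taken from the iv arm. Clearance, oral bioavailability, Cmax and Tmax were derived from the profiles.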

[4] = Oral bioavailability in fasted Sprague-Dawley rat at 3.7 mg/kg by HTLC-MS/MS analysis; assay type: ADME, organism-based; conditions: in vivo
Method in brief: (§2)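 Separate intravenous and peroral dosing arms per compound, with plasma concentration followed against time. Oral bioavailability (F_po) is reported per compound together with the intravenous half-life and clearance. The dose used for each arm is listed per compound.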

[5] = Clearance in fasted Sprague-Dawley rat at 1.9 mg/kg, iv and 3.7 mg/kg, po by HTLC-MS/MS analysis; assay type: ADME, organism-based; conditions: in vivo; method in brief: as §1
[6] = Cmax in fasted Sprague-Dawley rat at 1.9 mg/kg, iv and 3.7 mg/kg, po by HTLC-MS/MS analysis; assay type: ADME, organism-based; conditions: in vivo; method in brief: as §1
[7] = Tmax in fasted Sprague-Dawley rat at 1.9 mg/kg, iv and 3.7 mg/kg, po by HTLC-MS/MS analysis; assay type: ADME, organism-based; conditions: in vivo
Method in brief: (§3)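 Plasma concentration–time profiles were recorded after separate intravenous and peroral dosing at the per-compound doses listed. T_max is reported in min alongside C_max (ng/mL), intravenous half-life and clearance ((mL/min)/kg).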

Homo sapiens [8] = organism: Homo sapiens; experiment: Selectivity ratio of IC50 for human recombinant glucagon receptor to IC50 for human recombinant GIPR
Method in brief: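 Competition binding of compounds to recombinant human glucagon and GIP receptors on BHK cell membranes, run in parallel as a scintillation proximity assay and, for selected compounds, as a membrane filtration assay.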

Homo sapiens [9] = organism: Homo sapiens; experiment: Selectivity for human recombinant glucagon receptor over human GLP1R
Glucagon receptor [10] = target: T2, Glucagon receptor; experiment: Binding affinity to human recombinant glucagon receptor expressed in BHK cells by membrane filter assay; assay type: cell-based
[11] = target: T1, Gastric inhibitory polypeptide receptor; experiment: Binding affinity to human recombinant GIPR expressed in BHK cells by membrane filter assay; assay type: cell-based
[12] = Half life in fasted Sprague-Dawley rat plasma at 1.6 mg/kg, iv by HTLC-MS/MS analysis; assay type: ADME, organism-based; parameters: dose 1.6 mg/kg, route intravenous; method in brief: as §1
[13] = Oral bioavailability in fasted Sprague-Dawley rat at 3.15 mg/kg by HTLC-MS/MS analysis; assay type: ADME, organism-based; conditions: in vivo; method in brief: as §2
[14] = Clearance in fasted Sprague-Dawley rat at 1.6 mg/kg, iv and 3.15 mg/kg, po by HTLC-MS/MS analysis; assay type: ADME, organism-based; conditions: in vivo; method in brief: as §1
[15] = Cmax in fasted Sprague-Dawley rat at 1.6 mg/kg, iv and 3.15 mg/kg, po by HTLC-MS/MS analysis; assay type: ADME, organism-based; conditions: in vivo; method in brief: as §1
[16] = Tmax in fasted Sprague-Dawley rat at 1.6 mg/kg, iv and 3.15 mg/kg, po by HTLC-MS/MS analysis; assay type: ADME, organism-based; conditions: in vivo; method in brief: as §3
Glucagon receptor [17] = target: Glucagon receptor (Rattus norvegicus, UniProt P30082); experiment: Binding affinity to glucagon receptor in rat liver membrane by membrane filter assay; assay type: cell membranes
Chain of Glucagon receptor (Rattus norvegicus, UniProt P30082) (P30082 whole entry): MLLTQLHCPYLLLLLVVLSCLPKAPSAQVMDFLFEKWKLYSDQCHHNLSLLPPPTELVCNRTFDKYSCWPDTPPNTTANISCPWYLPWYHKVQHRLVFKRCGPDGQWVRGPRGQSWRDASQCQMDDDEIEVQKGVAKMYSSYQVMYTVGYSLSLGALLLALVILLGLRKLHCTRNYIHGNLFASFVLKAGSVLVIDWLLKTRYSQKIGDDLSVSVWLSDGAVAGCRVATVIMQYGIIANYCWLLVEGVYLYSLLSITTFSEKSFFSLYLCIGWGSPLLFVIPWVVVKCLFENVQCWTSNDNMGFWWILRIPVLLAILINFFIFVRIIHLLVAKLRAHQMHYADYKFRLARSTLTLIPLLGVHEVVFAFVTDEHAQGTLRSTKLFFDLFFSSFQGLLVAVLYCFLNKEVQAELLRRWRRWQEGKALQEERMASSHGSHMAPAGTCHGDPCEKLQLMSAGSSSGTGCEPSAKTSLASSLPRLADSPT

Glucagon receptor [18] = target: Glucagon receptor (Mus musculus, UniProt Q61606); experiment: Binding affinity to glucagon receptor in mouse liver membrane by membrane filter assay; assay type: cell membranes
Chain of Glucagon receptor (Mus musculus, UniProt Q61606) (Q61606 whole entry): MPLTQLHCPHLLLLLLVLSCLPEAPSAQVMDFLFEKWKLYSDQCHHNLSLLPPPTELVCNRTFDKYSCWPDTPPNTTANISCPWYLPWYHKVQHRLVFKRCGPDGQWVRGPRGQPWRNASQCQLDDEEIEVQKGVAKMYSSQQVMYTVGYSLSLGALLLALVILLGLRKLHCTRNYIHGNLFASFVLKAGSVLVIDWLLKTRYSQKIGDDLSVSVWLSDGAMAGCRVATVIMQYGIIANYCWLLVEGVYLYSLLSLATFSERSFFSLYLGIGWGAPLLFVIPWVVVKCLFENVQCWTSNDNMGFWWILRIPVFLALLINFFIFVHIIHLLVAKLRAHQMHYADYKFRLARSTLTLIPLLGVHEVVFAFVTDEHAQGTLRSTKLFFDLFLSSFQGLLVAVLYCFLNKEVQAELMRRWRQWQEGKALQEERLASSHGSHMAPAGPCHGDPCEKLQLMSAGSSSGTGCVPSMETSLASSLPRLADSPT

[19] = Binding affinity to glucagon receptor in monkey liver membrane by membrane filter assay; assay type: cell membranes, Macaca mulatta
Hepatocyte [20] = experiment: Inhibition of glucagon-stimulated glucose production in human primary hepatocytes preincubated for 10 mins before glucagon addition by NADH-linked hexokinase assay; assay type: functional, cell-based
Method in brief: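 Cultured primary human hepatocytes were preincubated with compound for 10 min, then glycogenolysis was induced with 5 nM glucagon for 60 min. Glucose in the medium was measured against basal glycogenolysis. Albumin was present in the assay medium. IC50 was calculated from four experiments, mean ± SEM.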

Hepatocyte [21] = experiment: Inhibition of glucagon-stimulated glucose production in rat primary hepatocytes; assay type: functional, cell-based
[22] = Half life in fasted Sprague-Dawley rat plasma at 1.66 mg/kg, iv by HTLC-MS/MS analysis; assay type: ADME, organism-based; parameters: dose 1.66 mg/kg, route intravenous; method in brief: as §1
[23] = Oral bioavailability in fasted Sprague-Dawley rat at 3.34 mg/kg by HTLC-MS/MS analysis; assay type: ADME, organism-based; conditions: in vivo; method in brief: as §2
[24] = Clearance in fasted Sprague-Dawley rat at 1.66 mg/kg, iv and 3.34 mg/kg, po by HTLC-MS/MS analysis; assay type: ADME, organism-based; conditions: in vivo; method in brief: as §1
[25] = Cmax in fasted Sprague-Dawley rat at 1.66 mg/kg, iv and 3.34 mg/kg, po by HTLC-MS/MS analysis; assay type: ADME, organism-based; conditions: in vivo; method in brief: as §1
[26] = Tmax in fasted Sprague-Dawley rat at 1.66 mg/kg, iv and 3.34 mg/kg, po by HTLC-MS/MS analysis; assay type: ADME, organism-based; conditions: in vivo; method in brief: as §3

SMILES	IC50 [1] [µM]	IC50 (Glucagon receptor [2]) [µM]	fold change (FC) (Homo sapiens [8])	fold change (FC) (Homo sapiens [9])	IC50 (Glucagon receptor [10]) [µM]	IC50 [11] [µM]	further results
O=C(NC[C@@H](O)C(=O)O)c1ccc(CN(c2ccc3c(c2)CCC3)c2nc(-c3ccc(OC(F)(F)F)cc3)cs2)cc1	> 1	0.225	5	> 50	–	–	–
O=C(O)CCNC(=O)c1ccc(CN(c2nc(-c3ccc(Cl)c(Cl)c3)cs2)C2CCCc3ccccc32)cc1 (stereo not drawn)	1.11	0.531	5	> 50	–	–	–
O=C(NC[C@@H](O)C(=O)O)c1ccc(CN(c2ccc3c(c2)CCC3)c2nc(-c3ccc(C(F)(F)F)cc3)cs2)cc1	> 1	0.261	5	> 50	–	–	–
O=C(O)CCNC(=O)c1ccc(CN(c2ccc3c(c2)CCC3)c2nc(-c3ccc(C(F)(F)F)cc3)cs2)cc1	1.1	0.086	5	> 50	0.064	0.51	IC50 (Glucagon receptor [17]): 5.4 µM; IC50 (Glucagon receptor [18]): 0.83 µM; IC50 [19]: 0.081 µM; IC50 (Hepatocyte [20]): < 20 µM; inhibition (Hepatocyte [21]): inactive; half-life [22]: 2.18 h; bioavailability [23]: 89%; clearance [24]: 0.78 L/h/kg; Cmax [25]: 0.92 µg/mL; Tmax [26]: 1 h

Stronger by IC50 [1], values ahead:

IC50 [1] [µM]	IC50 (Glucagon receptor [2]) [µM]	fold change (FC) (Homo sapiens [8])	fold change (FC) (Homo sapiens [9])	IC50 (Glucagon receptor [10]) [µM]	IC50 [11] [µM]	SMILES	further results
0.389	0.13	5	> 50	–	–	O=C(O)CCNC(=O)c1ccc(CN(c2ccc(C3=CCCCC3)cc2)c2nc(-c3ccccc3)cs2)cc1	half-life [3]: 0.617 h; bioavailability [4]: 5%; clearance [5]: 2.1 L/h/kg; Cmax [6]: 0.094 µg/mL; Tmax [7]: 1.5 h
0.633	0.119	5	> 50	0.093	0.293	Cc1cc(N(Cc2ccc(C(=O)NCCC(=O)O)cc2)c2nc(-c3ccc(C(F)(F)F)cc3)cs2)ccc1C(C)C	–
0.729	0.315	5	> 50	–	–	CC(C)(C)c1ccc(-c2csc(N(Cc3ccc(C(=O)NCCC(=O)O)cc3)c3ccc(C(C)(C)C)cc3)n2)cc1	–
0.555	0.093	5	> 50	0.034	0.32	O=C(O)CCNC(=O)c1ccc(N(Cc2ccc3c(c2)Cc2ccccc2-3)c2nc(-c3ccc(Cl)cc3)cs2)cc1	–
0.721	0.118	5	> 50	–	–	CC(C)(C)c1ccc(-c2csc(N(Cc3ccc(C(=O)NCCC(=O)O)cc3)c3ccc(C4=CCCCC4)cc3)n2)cc1	half-life [12]: 0.5 h; bioavailability [13]: 2%; clearance [14]: 2.34 L/h/kg; Cmax [15]: 0.013 µg/mL; Tmax [16]: 1.5 h
0.95	0.085	5	> 50	0.096	0.77	O=C(O)CCNC(=O)c1ccc(CN(c2ccc3c(c2)CCC3)c2nc(-c3ccc(OC(F)(F)F)cc3)cs2)cc1	IC50 (Glucagon receptor [17]): 4.4 µM; IC50 (Glucagon receptor [18]): 0.68 µM; IC50 [19]: 0.094 µM; IC50 (Hepatocyte [20]): 8.6 µM; inhibition (Hepatocyte [21]): inactive; half-life [22]: 1.02 h; bioavailability [23]: 87%; clearance [24]: 0.9 L/h/kg; Cmax [25]: 0.704 µg/mL; Tmax [26]: 4 h
